In experiment [1] the test system is U-937. The experiment in a line: Cytotoxicity against human U937 cells assessed as reduction in cell viability at 10 uM in presence of vorinostat incubated for 72 hrs by CellTiter-Glo Luminescent cell viability assay relative to control. It is filed as functional. Particulars: U-937, 72 h. In a few lines:
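Viability after 72 h of single-agent or combined treatment with the HDAC inhibitor (0.05–0.25 μM) and the EZH2 inhibitor. EZH2 inhibitor range: U937 5–25 μM; RH4 10–50 μM. Synergy was assessed by combination index and isobologram analysis.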
(In general: Cellular ATP, detected with luciferase, serves as a proxy for viable cell number.)

The target in experiment [2] is T1, Histone-lysine N-methyltransferase EZH2 (Homo sapiens, UniProt Q15910). Description: Inhibition of EZH2 in human U937 cells assessed as H3K27me3 level at 50 uM incubated for 120 hrs by Western blot analysis. It is filed as cell-based. Particulars: U-937. For orientation: In western blotting, separated proteins are transferred to a membrane and probed.
The target in experiment [3] is T2, Protein deacetylase HDAC6 (Homo sapiens) (UniProt Q9UBN7).
T2 sequence (whole entry): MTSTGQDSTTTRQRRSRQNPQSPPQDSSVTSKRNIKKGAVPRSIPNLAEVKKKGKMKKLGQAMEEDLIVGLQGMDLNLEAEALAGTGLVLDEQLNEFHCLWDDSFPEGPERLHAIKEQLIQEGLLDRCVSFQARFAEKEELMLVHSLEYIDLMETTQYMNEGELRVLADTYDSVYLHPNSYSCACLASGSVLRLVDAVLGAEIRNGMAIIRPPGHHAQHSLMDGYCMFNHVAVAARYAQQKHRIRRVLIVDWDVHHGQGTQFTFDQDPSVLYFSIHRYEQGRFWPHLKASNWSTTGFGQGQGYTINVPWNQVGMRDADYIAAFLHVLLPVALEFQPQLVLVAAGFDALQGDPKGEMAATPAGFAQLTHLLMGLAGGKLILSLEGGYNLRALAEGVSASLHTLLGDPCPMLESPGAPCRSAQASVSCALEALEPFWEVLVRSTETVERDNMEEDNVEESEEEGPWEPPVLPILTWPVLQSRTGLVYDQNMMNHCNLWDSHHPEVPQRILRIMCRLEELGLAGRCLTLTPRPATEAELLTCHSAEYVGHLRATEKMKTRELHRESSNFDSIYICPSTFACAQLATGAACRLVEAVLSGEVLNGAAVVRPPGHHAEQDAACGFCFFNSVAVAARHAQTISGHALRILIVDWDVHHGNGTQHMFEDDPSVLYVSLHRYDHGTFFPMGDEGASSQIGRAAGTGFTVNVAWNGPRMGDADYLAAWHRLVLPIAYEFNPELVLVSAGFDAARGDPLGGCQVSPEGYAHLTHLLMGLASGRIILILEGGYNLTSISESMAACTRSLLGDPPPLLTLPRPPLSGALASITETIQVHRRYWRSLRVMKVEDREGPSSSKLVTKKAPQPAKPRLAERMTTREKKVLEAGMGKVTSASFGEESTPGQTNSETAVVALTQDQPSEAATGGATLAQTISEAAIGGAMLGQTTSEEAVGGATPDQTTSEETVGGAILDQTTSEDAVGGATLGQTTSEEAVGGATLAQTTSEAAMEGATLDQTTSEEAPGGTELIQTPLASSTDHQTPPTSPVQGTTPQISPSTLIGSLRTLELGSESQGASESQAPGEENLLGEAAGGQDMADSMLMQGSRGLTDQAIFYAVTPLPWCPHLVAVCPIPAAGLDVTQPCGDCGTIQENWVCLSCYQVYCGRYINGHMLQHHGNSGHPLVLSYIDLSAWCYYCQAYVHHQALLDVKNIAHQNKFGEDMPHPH
Description: Inhibition of HDAC6 in human RH4 cells assessed as acetylated alpha-tubulin level at 50 uM incubated for 72 hrs by Western blot analysis. It is filed as cell-based.

The target in experiment [4] is T1, Histone-lysine N-methyltransferase EZH2. Description: Inhibition of EZH2 in human RH4 cells assessed as H3K27me3 level at 50 uM incubated for 72 hrs by Western blot analysis. It is filed as cell-based.
Experiment [5] has the same target. Description: Inhibition of EZH2 in human RH4 cells assessed as H3K27me3 level at 50 uM in presence of vorinostat incubated for 96 hrs by Western blot analysis (reference value: 1). It is filed as cell-based. In short, it runs like this:
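RH4 cells co-treated with EZH2 inhibitor at 50 μM plus HDAC inhibitor at 0.15 μM; Western blot after 72 or 96 h for H3K27me3 or acetyl-tubulin, vinculin loading control; densitometry normalized to loading control then DMSO vehicle.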

Experiment [6] has as its target Histone deacetylase 3 (Homo sapiens, UniProt O15379). Description: Inhibition of human recombinant HDAC3 using AMC-K(Ac)GL as substrate by fluorescence based assay.
Experiment [7] concerns U-937. Description: Cytotoxicity against human U937 cells assessed as reduction in cell viability incubated for 72 hrs by CellTiter-Glo Luminescent cell viability assay. The format is functional, cell-based. Particulars: U-937, 72 h.
Experiment [8] deals with U-937. The experiment in a line: Cytotoxicity against human U937 cells assessed as reduction in cell viability at 10 uM incubated for 96 hrs by CellTiter-Glo Luminescent cell viability assay relative to control. It is filed as functional. Conditions: U-937, 96 h. In a few lines: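 Viability of U937 (5–25 μM) and RH4 (5–35 μM) cells after 48, 72 and 96 h of treatment at increasing concentrations.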

Experiment [9] in a line: Cytotoxicity against human RH4 cells assessed as reduction in cell viability incubated for 72 hrs by CellTiter-Glo Luminescent cell viability assay. The format is functional, cell-based. Conditions: Rh4, 72 h. In short, it runs like this:
(§1)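 Antiproliferative IC50 after 72 h of treatment. Values are means of three independent experiments, each measured in triplicate, ± SD.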

The subject of experiment [10] is SK-N-SH. The experiment in a line: Cytotoxicity against human SK-N-SH cells assessed as reduction in cell viability incubated for 72 hrs by CellTiter-Glo Luminescent cell viability assay. It is filed as functional, cell-based. In a few lines:
as §1

Experiment [11] concerns U-87 MG. The experiment in a line: Cytotoxicity against human U87 cells assessed as reduction in cell viability incubated for 72 hrs by CellTiter-Glo Luminescent cell viability assay. The format is functional, cell-based, U-87MG ATCC. In short, it runs like this:
as §1

Experiment [12] has as its system U-937. Description: Induction of apoptosis in human U937 cells assessed as viable cells at 10 uM incubated for 72 hrs by annexin V-FITC staining based flow cytometry (reference value: 95.4 %). The format is functional. Conditions: U-937, 72 h, read-out: Activity. In general terms: In flow cytometry, cells or beads pass a laser one at a time.
Experiment [13] relates to U-937. Description: Induction of apoptosis in human U937 cells assessed as late apoptotic cells at 10 uM incubated for 72 hrs by annexin V-FITC staining based flow cytometry (reference value: 0.7 %). The format is functional.
Experiment [14] deals with U-937. Description: Induction of apoptosis in human U937 cells assessed as necrotic cells at 10 uM incubated for 72 hrs by annexin V-FITC staining based flow cytometry (reference value: 0.5 %). It is filed as functional.
Experiment [15] deals with U-937. Description: Induction of apoptosis in human U937 cells assessed as late apoptotic cells at 25 uM incubated for 72 hrs by annexin V-FITC staining based flow cytometry (reference value: 0.7 %). It is filed as functional.
The nature of experiment [16]: Cell cycle arrest in human RH4 cells assessed as S accumulation at 14 uM incubated for 72 hrs by propidium iodide staining based flow cytometry (reference value: 29.9 %). The format is functional.
A short description of experiment [17]: Cell cycle arrest in human RH4 cells assessed as subG1 accumulation at 14 uM incubated for 72 hrs by propidium iodide staining based flow cytometry (reference value: 1.9 %). It is filed as functional.
A short description of experiment [18]: Cell cycle arrest in human RH4 cells assessed as G2/M accumulation at 14 uM incubated for 72 hrs by propidium iodide staining based flow cytometry (reference value: 18.9 %). It is filed as functional.
The nature of experiment [19]: Induction of apoptosis in human RH4 cells assessed as late apoptotic cells at 28 uM incubated for 72 hrs by annexin V-FITC staining based flow cytometry (reference value: 2.1 %). It is filed as functional.

T1 sequence (Q15910 whole entry, looked up): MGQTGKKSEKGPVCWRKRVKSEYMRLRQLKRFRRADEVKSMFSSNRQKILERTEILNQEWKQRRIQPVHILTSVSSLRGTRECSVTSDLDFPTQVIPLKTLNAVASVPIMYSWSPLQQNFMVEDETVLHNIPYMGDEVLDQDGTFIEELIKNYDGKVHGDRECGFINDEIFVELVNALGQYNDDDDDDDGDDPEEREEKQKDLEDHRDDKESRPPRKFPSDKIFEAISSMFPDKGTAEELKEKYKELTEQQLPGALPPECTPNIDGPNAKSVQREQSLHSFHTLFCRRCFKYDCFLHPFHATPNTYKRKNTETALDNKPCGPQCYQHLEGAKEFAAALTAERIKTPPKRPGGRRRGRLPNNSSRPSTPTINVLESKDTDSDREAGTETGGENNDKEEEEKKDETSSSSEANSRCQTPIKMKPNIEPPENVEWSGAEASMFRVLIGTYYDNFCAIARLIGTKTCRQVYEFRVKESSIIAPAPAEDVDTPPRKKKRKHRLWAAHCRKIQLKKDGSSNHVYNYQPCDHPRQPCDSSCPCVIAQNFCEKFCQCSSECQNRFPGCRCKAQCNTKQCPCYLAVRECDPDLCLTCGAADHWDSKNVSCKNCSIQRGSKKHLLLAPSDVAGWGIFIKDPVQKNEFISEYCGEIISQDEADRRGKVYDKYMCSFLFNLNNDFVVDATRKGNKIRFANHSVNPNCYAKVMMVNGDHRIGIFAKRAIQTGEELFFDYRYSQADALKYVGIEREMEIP
Chain of Histone deacetylase 3 (O15379 whole entry): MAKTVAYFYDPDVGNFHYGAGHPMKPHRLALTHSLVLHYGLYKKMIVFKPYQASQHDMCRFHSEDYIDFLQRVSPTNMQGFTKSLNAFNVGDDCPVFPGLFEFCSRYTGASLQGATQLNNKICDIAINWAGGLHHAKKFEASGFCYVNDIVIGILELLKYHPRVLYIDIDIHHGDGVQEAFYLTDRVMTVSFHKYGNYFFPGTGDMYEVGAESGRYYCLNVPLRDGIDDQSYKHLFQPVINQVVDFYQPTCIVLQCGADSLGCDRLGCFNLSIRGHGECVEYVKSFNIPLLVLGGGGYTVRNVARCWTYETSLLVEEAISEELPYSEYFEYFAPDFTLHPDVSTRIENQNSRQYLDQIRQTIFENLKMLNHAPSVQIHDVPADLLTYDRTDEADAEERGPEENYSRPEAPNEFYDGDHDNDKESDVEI

For orientation: inhibition means the share of the control response that was lost under treatment. As for `Cc1cc(C)c(CNC(=O)c2cc(C)n(-c3ccccc3)c2C)c(=O)[nH]1`, in experiment [1], the inhibition at 10 µM stood at 70%. The fold change (FC) worked out at 0.7 in experiment [2], 0.6 in experiment [3], 0.3 in experiment [4] and 0.2 in experiment [5].
What is called IC50 is the midpoint of a concentration-inhibition curve. In the case of `Cc1cc(C)c(CNC(=O)c2cc(C)n(-c3cccc(NC(=O)CCCCCCC(=O)NO)c3)c2C)c(=O)[nH]1`, the IC50 in [6] is 0.45 µM; in [7] it was 9 µM; in experiment [9], 13 µM; in experiment [10], 25 µM; in experiment [11], 20 µM. The inhibition at 10 µM in experiment [8] amounted to 60%. Besides, the viability at 10 µM in experiment [12] amounted to 95%. Also, the Activity in [13] is on record as 0.7%; in experiment [14] it was 0.1%; in experiment [15], 1.4%; in experiment [16], 30.3%; in experiment [17] it was 3.8%; in [18], 16.1%. Also, in experiment [19], the Activity is recorded as 4.4%.

These data come from ChEMBL document CHEMBL4613315, “Design of First-in-Class Dual EZH2/HDAC Inhibitor: Biochemical Activity and Biological Evaluation in Cancer Cells” (ACS Med Chem Lett, 2020).
